# Experiments:
# Format in all cases: functional
# [1] = system: Streptococcus pyogenes; test: Antibacterial activity against clinically isolated erythromycin-resistant Streptococcus pyogenes R2 by broth microdilution method
# How it was run: (§1)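 MICs measured in vitro by broth microdilution following NCCL recommendations, against a Gram-positive panel of sensitive and resistant strains. Azithromycin and clarithromycin were tested alongside as references.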
# [2] = system: Staphylococcus aureus; test: Antibacterial activity against methicillin-susceptible Staphylococcus aureus ATCC 29213 by broth microdilution method; how it was run: as §1
# [3] = system: Streptococcus pneumoniae; test: Antibacterial activity against erythromycin-resistant Streptococcus pneumoniae B1 expressing ermB gene by broth microdilution method; how it was run: as §1
# [4] = system: Streptococcus pneumoniae; test: Antibacterial activity against erythromycin-resistant Streptococcus pneumoniae AB11 expressing ermB and mefA genes by broth microdilution method; how it was run: as §1
# [5] = system: Streptococcus pneumoniae; test: Antibacterial activity against erythromycin-susceptible Streptococcus pneumoniae ATCC 49619 by broth microdilution method
# How it was run: (§2)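 Broth microdilution MIC following the NCCL-recommended method. Panel of sensitive and resistant Gram-positive strains: S. pyogenes S2 (erythromycin-susceptible clinical isolate), S. aureus ATCC25923 and S. pneumoniae ATCC49619 (erythromycin-susceptible). Azithromycin and clarithromycin were run alongside as references.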
# [6] = system: Streptococcus pneumoniae; test: Antibacterial activity against erythromycin-resistant Streptococcus pneumoniae A22072 expressing mefA gene by broth microdilution method; how it was run: as §1
# [7] = system: Streptococcus pyogenes; test: Antibacterial activity against clinically isolated erythromycin-susceptible Streptococcus pyogenes S2 by broth microdilution method; how it was run: as §2
# [8] = system: Staphylococcus aureus; test: Antibacterial activity against clinically isolated penicillin-resistant Staphylococcus aureus by broth microdilution method
# How it was run: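 Clinical penicillin-resistant S. aureus isolate, not further characterized, tested in a Gram-positive panel. MIC was measured by broth microdilution following NCCL recommendations, with azithromycin and clarithromycin as references.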
# [9] = system: Staphylococcus aureus; test: Antibacterial activity against erythromycin-susceptible Staphylococcus aureus ATCC 25923 by broth microdilution method; how it was run: as §2
Structure (SMILES),MIC [1],MIC [2],MIC [3],MIC [4],MIC [5],MIC [6],MIC [7],MIC [8],MIC [9]
CC[C@H]1OC(=O)[C@@H](C)[C@H](O[C@H]2C[C@@](C)(OC)[C@@H](OC(=O)NNC(=O)/C=C/c3ccccc3F)[C@H](C)O2)[C@@H](C)[C@H](O[C@H]2O[C@@H](C)C[C@@H](N(C)C)[C@@H]2O)[C@@](C)(O)C[C@H](C)CN(C)[C@@H](C)[C@@H]2OC(=O)O[C@@]12C,64 µg/mL,8 µg/mL,16 µg/mL,32 µg/mL,8 µg/mL,2 µg/mL,0.25 µg/mL,16 µg/mL,4 µg/mL
CC[C@H]1OC(=O)[C@@H](C)[C@H](O[C@H]2C[C@@](C)(OC)[C@@H](OC(=O)NNC(=O)/C=C/c3ccc(Cl)cc3)[C@H](C)O2)[C@@H](C)[C@H](O[C@H]2O[C@@H](C)C[C@@H](N(C)C)[C@@H]2O)[C@@](C)(O)C[C@H](C)CN(C)[C@@H](C)[C@@H]2OC(=O)O[C@@]12C,32 µg/mL,8 µg/mL,8 µg/mL,8 µg/mL,4 µg/mL,0.5 µg/mL,1 µg/mL,8 µg/mL,8 µg/mL
CC[C@H]1OC(=O)[C@@H](C)[C@H](O[C@H]2C[C@@](C)(OC)[C@@H](OC(=O)NNC(=O)/C=C/c3ccc(Br)cc3)[C@H](C)O2)[C@@H](C)[C@H](O[C@H]2O[C@@H](C)C[C@@H](N(C)C)[C@@H]2O)[C@@](C)(O)C[C@H](C)CN(C)[C@@H](C)[C@@H]2OC(=O)O[C@@]12C,16 µg/mL,4 µg/mL,8 µg/mL,4 µg/mL,4 µg/mL,0.25 µg/mL,1 µg/mL,8 µg/mL,4 µg/mL
CC[C@H]1OC(=O)[C@@H](C)[C@H](O[C@H]2C[C@@](C)(OC)[C@@H](OC(=O)NNC(=O)/C=C/c3ccc(OC)c(OC)c3)[C@H](C)O2)[C@@H](C)[C@H](O[C@H]2O[C@@H](C)C[C@@H](N(C)C)[C@@H]2O)[C@@](C)(O)C[C@H](C)CN(C)[C@@H](C)[C@@H]2OC(=O)O[C@@]12C,64 µg/mL,16 µg/mL,32 µg/mL,8 µg/mL,2 µg/mL,0.5 µg/mL,0.5 µg/mL,8 µg/mL,8 µg/mL
CC[C@@H]1OC(=O)[C@H](C)[C@@H](O[C@H]2C[C@@](C)(OC)[C@@H](OC(=O)NNC(=O)/C=C/c3ccco3)[C@H](C)O2)[C@@H](C)[C@@H](O[C@@H]2O[C@H](C)C[C@H](N(C)C)[C@H]2O)[C@](C)(O)C[C@@H](C)CN(C)[C@H](C)[C@@H](OC(=O)NCc2ccccc2)[C@]1(C)O,64 µg/mL,4 µg/mL,4 µg/mL,8 µg/mL,0.12 µg/mL,0.12 µg/mL,0.25 µg/mL,1 µg/mL,1 µg/mL
CC[C@H]1OC(=O)[C@@H](C)[C@H](O[C@H]2C[C@@](C)(OC)[C@@H](OC(=O)NNC(=O)/C=C/c3ccccc3OC)[C@H](C)O2)[C@@H](C)[C@H](O[C@H]2O[C@@H](C)C[C@@H](N(C)C)[C@@H]2O)[C@@](C)(O)C[C@H](C)CN(C)[C@@H](C)[C@@H]2OC(=O)O[C@@]12C,64 µg/mL,4 µg/mL,4 µg/mL,2 µg/mL,4 µg/mL,0.25 µg/mL,8 µg/mL,8 µg/mL,2 µg/mL
CC[C@H]1OC(=O)[C@@H](C)[C@H](O[C@H]2C[C@@](C)(OC)[C@@H](OC(=O)NNC(=O)/C=C/c3ccc(F)cc3)[C@H](C)O2)[C@@H](C)[C@H](O[C@H]2O[C@@H](C)C[C@@H](N(C)C)[C@@H]2O)[C@@](C)(O)C[C@H](C)CN(C)[C@@H](C)[C@@H]2OC(=O)O[C@@]12C,64 µg/mL,8 µg/mL,64 µg/mL,16 µg/mL,16 µg/mL,2 µg/mL,0.5 µg/mL,16 µg/mL,2 µg/mL
CC[C@H]1OC(=O)[C@@H](C)[C@H](O[C@H]2C[C@@](C)(OC)[C@@H](OC(=O)NNC(=O)/C=C/c3cc(OC)c(OC)c(OC)c3)[C@H](C)O2)[C@@H](C)[C@H](O[C@H]2O[C@@H](C)C[C@@H](N(C)C)[C@@H]2O)[C@@](C)(O)C[C@H](C)CN(C)[C@@H](C)[C@@H]2OC(=O)O[C@@]12C,64 µg/mL,16 µg/mL,32 µg/mL,16 µg/mL,4 µg/mL,0.5 µg/mL,0.5 µg/mL,16 µg/mL,8 µg/mL
CC[C@H]1OC(=O)[C@@H](C)[C@H](O[C@H]2C[C@@](C)(OC)[C@@H](OC(=O)NNC(=O)/C=C/c3ccc(C#N)cc3)[C@H](C)O2)[C@@H](C)[C@H](O[C@H]2O[C@@H](C)C[C@@H](N(C)C)[C@@H]2O)[C@@](C)(O)C[C@H](C)CN(C)[C@@H](C)[C@@H]2OC(=O)O[C@@]12C,≥ 128 µg/mL,8 µg/mL,64 µg/mL,64 µg/mL,16 µg/mL,2 µg/mL,0.5 µg/mL,8 µg/mL,4 µg/mL
CC[C@H]1OC(=O)[C@@H](C)[C@H](O[C@H]2C[C@@](C)(OC)[C@@H](OC(=O)NNC(=O)/C=C/c3ccco3)[C@H](C)O2)[C@@H](C)[C@H](O[C@H]2O[C@@H](C)C[C@@H](N(C)C)[C@@H]2O)[C@@](C)(O)C[C@H](C)CN(C)[C@@H](C)[C@@H]2OC(=O)O[C@@]12C,≥ 128 µg/mL,8 µg/mL,32 µg/mL,16 µg/mL,8 µg/mL,1 µg/mL,0.25 µg/mL,4 µg/mL,2 µg/mL
CC[C@H]1OC(=O)[C@@H](C)[C@H](O[C@H]2C[C@@](C)(OC)[C@@H](OC(=O)NNC(=O)/C=C/c3ccc([N+](=O)[O-])cc3)[C@H](C)O2)[C@@H](C)[C@H](O[C@H]2O[C@@H](C)C[C@@H](N(C)C)[C@@H]2O)[C@@](C)(O)C[C@H](C)CN(C)[C@@H](C)[C@@H]2OC(=O)O[C@@]12C,≥ 128 µg/mL,8 µg/mL,16 µg/mL,8 µg/mL,2 µg/mL,0.5 µg/mL,0.25 µg/mL,16 µg/mL,2 µg/mL
CC[C@@H]1OC(=O)[C@H](C)[C@@H](O[C@H]2C[C@@](C)(OC)[C@@H](OC(=O)NNC(=O)/C=C/c3ccccc3)[C@H](C)O2)[C@@H](C)[C@@H](O[C@@H]2O[C@H](C)C[C@H](N(C)C)[C@H]2O)[C@](C)(O)C[C@@H](C)CN(C)[C@H](C)[C@@H](OC(=O)NCc2ccccc2)[C@]1(C)O,32 µg/mL,1 µg/mL,2 µg/mL,4 µg/mL,0.5 µg/mL,1 µg/mL,0.5 µg/mL,1 µg/mL,0.5 µg/mL
CC[C@H]1OC(=O)[C@@H](C)[C@H](O[C@H]2C[C@@](C)(OC)[C@@H](OC(=O)NNC(=O)/C=C/c3ccccc3)[C@H](C)O2)[C@@H](C)[C@H](O[C@H]2O[C@@H](C)C[C@@H](N(C)C)[C@@H]2O)[C@@](C)(O)C[C@H](C)CN(C)[C@@H](C)[C@@H]2OC(=O)O[C@@]12C,64 µg/mL,8 µg/mL,8 µg/mL,4 µg/mL,2 µg/mL,0.25 µg/mL,0.25 µg/mL,8 µg/mL,8 µg/mL
